STEP inh: inhibitors of human striatal-enriched phosphatase STEP | P54829 | recombinant STEP, OMFP fluorogenic substrate, fluorescence | inhibition, % at 20 µM | hit rate 0.25% among 360,000 | AID 588621;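 active = inhibition at 20 µM, scaled per plate between control wells, above about 37%, limit read from the data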;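 also: 0% = DMSO with enzyme and substrate and 100% = substrate only without enzyme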
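System: STEP phosphatase, cell-free reaction; Buffer or medium: Bis-Tris pH 6.0 buffer with DTT, detergent; Incubation: 20 min at room temperature, dark; Measured by: fluorescence, 480/540 nm.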
DNMT1 block: inhibitors of human DNMT1; P26358; DNMT1 molecular beacon, Hinp1I cleavage, fluorescence; inhibition (reported as % activation of signal), % at 10 µM; hit rate 0.83% among 360,000; AID 588458; in the data active = inhibition above about 50%
SUMO1-SIM PPI: SUMO1-SIM interaction modulation; SUMO1 binding to a labelled peptide, TR-FRET, 1 h; inhibition, % at 20 µM; hit rate 0.33% among 360,000; AID 602429; in the data active = inhibition above about 37%
Target sequence (P63165 whole entry, looked up): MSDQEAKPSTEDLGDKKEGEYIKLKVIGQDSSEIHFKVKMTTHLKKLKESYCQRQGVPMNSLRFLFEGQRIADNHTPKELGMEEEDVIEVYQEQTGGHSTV
Scp-1 inhibitor: inhibitors of human Scp-1 phosphatase; inhibition, % at 20 µM; Recombinant Scp1, phosphopeptide, malachite green phosphate absorbance; hit rate 0.88% among 340,000;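 active = inhibition above about 50% at 20 µM, limit read from the data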;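 also: plate controls were DMSO wells with enzyme for no effect and wells lacking enzyme for full effect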
Target sequence (Q9GZU7 76-261 limits assumed): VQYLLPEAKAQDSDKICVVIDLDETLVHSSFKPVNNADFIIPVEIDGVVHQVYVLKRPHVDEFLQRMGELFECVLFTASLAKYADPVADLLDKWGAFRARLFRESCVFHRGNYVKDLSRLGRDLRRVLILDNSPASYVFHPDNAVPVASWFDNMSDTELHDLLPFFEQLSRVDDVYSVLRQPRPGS
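Times: enzyme reaction 45 min at room temperature, colour 5 min, stabilisation 30 min. Material: SCP-1 catalytic fragment, aa 76-261. Medium: Acidic Tris acetate buffer with magnesium and detergent. Signal: colorimetric free-phosphate detection, absorbance 630 nm. Read-out basis: % inhibition of SCP-1 phosphate liberation. Reagent: Phosphorylated 17-residue peptide substrate.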
LMPTP block: LMPTP (human) inhibition | P24666 | recombinant LMPTP-A, OMFP fluorogenic substrate, fluorescence intensity | inhibition, % at 20 µM | hit rate 0.22% among 360,000 | AID 651560;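 active = compounds that cut the enzyme signal by at least half of the control window in the single-dose screen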;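 also: plate controls were DMSO wells with enzyme plus substrate for no effect and substrate without enzyme for full effect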
Target sequence (P24666 whole entry, looked up): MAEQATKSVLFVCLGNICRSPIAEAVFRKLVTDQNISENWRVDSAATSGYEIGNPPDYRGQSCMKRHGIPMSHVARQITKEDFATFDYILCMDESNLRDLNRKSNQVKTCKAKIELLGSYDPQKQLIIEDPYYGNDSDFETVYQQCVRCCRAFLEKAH
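Material: LMPTP-A; amount: 0.625 nM enzyme; doses: single 20 µM dose; times: reaction 50 min, room temperature, dark; technique: fluorescence intensity of OMFP turnover product; benchmarks: no-enzyme and uninhibited controls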
Scp1 confirm: confirmation of human Scp-1 phosphatase inhibitors; shares compounds with Scp-1 inhibitor; recombinant SCP-1 catalytic domain, phosphate release, malachite green absorbance; inhibition, % at 20 µM; hit rate 61% among 2,500;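 also: plate controls were DMSO with enzyme for no effect and buffer wells lacking enzyme for full effect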
MG interference: interferes with malachite green readout, flagging false Scp-1 hits. shares compounds with Scp-1 inhibitor. Colorimetric interference counterscreen, malachite green absorbance 630 nm. apparent inhibition (interference), % at 20 µM. 2,500 tested, under 10 active. AID 540313;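 also: compounds added after enzyme reaction finished so only phosphate colour detection is probed; plate controls were DMSO wells with completed Scp-1 reaction for no effect and substrate wells lacking enzyme for full effect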
Scp-1 Tm shift: validation of human Scp-1 inhibitors by thermal shift binding | Recombinant SCP1, Sypro Orange thermal shift Tm | hit rate 25% among 1,500 | shares compounds with Scp-1 inhibitor | thermal shift relative to vanadate control, % at 40 µM;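 active = substances whose mean melting-temperature shift, as a percentage of the reference inhibitor's shift, reaches about 5.3%, limit read from the data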;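 also: 0% = Tm of DMSO wells and 100% = Tm with sodium orthovanadate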
Numbers without * were called inactive; / = no result shown; ! = a repeat was not active. An excerpt weighted towards active compounds, which were near 1.8% of everything screened.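 The calls were made as follows, unless noted: active = inhibition of at least 30% at 20 µM; inactive = the rest.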

SMILES	STEP inh	DNMT1 block	SUMO1-SIM PPI	Scp-1 inhibitor	LMPTP block	Scp1 confirm	MG interference	Scp-1 Tm shift
O=C(CSC(=S)N1CCOCC1)c1cc2ccccc2oc1=O	1	1	-21	2	0	/	/	/
CCOC(=O)C1=CN2CCC[C@H]2CC1=O	0	4	-3	-6	-1	/	/	/
COC1=C/C(=C/c2c(N)n3nc(CC(=O)N4CCCC4)sc3nc2=O)C=CC1=O	-3	1	-22	-2	1	/	/	/
COc1ccc(Br)cc1S(=O)(=O)N1CCN=C1c1ccccc1	-2	-2	-6	-7	0	/	/	/
CC1CCN(S(=O)(=O)c2ccc(NC(=O)Cc3cccs3)cc2)CC1	0	25	2	77*	3	60*	-26	5.8*
C[C@H](CO)N1C[C@H](C)[C@@H](CN(C)Cc2ccc(Oc3ccccc3)cc2)Oc2c(NS(=O)(=O)c3cn(C)cn3)cccc2C1=O	0	-9	4	50*	0	-5	-10	/
Cc1ccc(-n2c(=O)[nH]c3c(C(N)=O)nc(C(C)C)nc32)cc1	-2	0	-1	-9	0	/	/	/
Cc1cc(Cl)ccc1OCC(=O)OC(C)C(=O)N(C)C (configuration not stated)	5	24	0	55*	2	46*	-12	-18
CC[n+]1c(C)cc2c(sc3ccccc32)c1C	-3	0	-5	63*	1	-19	-15	/
Brc1ccc(-c2nnc(-c3ccc4c(c3)OCO4)o2)o1	1	10	-1	25	19	/	/	/
Cc1ccnc(NS(=O)(=O)c2ccc(N3C(=O)c4c(Cl)c(Cl)c(Cl)c(Cl)c4C3=O)cc2)n1	17	12	29	67*	0	27	-14	/
C[N+]1(CC2COC3(CCCCC3)O2)CCCC1 (configuration not stated)	-3	-1	-2	61*	-2	0	-2	/
CCCCN(C(=O)c1cccc(-n2cccc2)c1)c1c(N)n(CCCC)c(=O)[nH]c1=O	3	46	16	70*	3	12	-22	/
Cc1cc(C(=O)CSc2nnc(-c3cccs3)n2Cc2ccccc2)c(C)n1C	-2	-5	3	3	1	/	/	/
O=C1CNC(=O)/C1=C\N1CCN(C(c2ccccc2)c2ccccc2)CC1	2	-6	0	55*	-3	-16	-9	/
c1ccc2[nH]c(-c3ccnc4ccccc34)nc2c1	2	-2	-15	100*!	-1	79*	-20	-13
O=C(O)CC(NC(=O)OCc1ccccc1)c1ccccc1 (configuration not stated)	4	-1	-5	73*	-4	-23	-22	/
O=C(Cn1c2[n+](c3ccc(C(F)(F)F)cc31)CCCCC2)Nc1ccccc1	-2	6	0	62*	-2	-18	-10	/
C[C@@H]1NC(=O)c2cc([N+](=O)[O-])cc(I)c2OCC[C@@H](C(=O)NC(CC(=O)O)C(N)=O)NC(=O)[C@H](CCC(=O)O)NC1=O (some centres not stated)	/	/	/	50*	/	53*	-13	-4
Cc1ccc(NC(=O)CN2C(=O)N/C(=C/c3ccc(N4CCOCC4)cc3)C2=O)cc1	2	22	-7	-7	-1	/	/	/
CC(/C=C/c1ccco1)=N\NC(=O)c1cc(Cl)ccc1O	2	49	36	54*	0	68*	-13	16*
COc1nc(=O)n(C2CCCO2)cc1C (configuration not stated)	-2	0	1	85*	0	-11	-7	/
CCCCN(C(=O)C1CC(=O)N(Cc2ccc(C)cc2)C1)c1c(N)n(CC(C)C)c(=O)[nH]c1=O (configuration not stated)	-2	0	-1	-7	-1	-11	-6	/
CCC1(c2ccc(Cl)cc2)NC(=O)N(CC(=O)NC2CCCC(C)C2C)C1=O (configuration not stated)	-1	-1	4	-7	1	/	/	/
CC(=O)NC(c1ccccc1)c1nc(-c2cccnc2)cs1 (configuration not stated)	1	5	3	/	0	/	/	/
SMILES	STEP inh	DNMT1 block	SUMO1-SIM PPI	Scp-1 inhibitor	LMPTP block	Scp1 confirm	MG interference	Scp-1 Tm shift
COC(=O)CCCn1cc(CN(C)C2CN(Cc3cn(CCCC(=O)OC)nn3)S(=O)(=O)C2)nn1 (configuration not stated)	/	/	3	/	-1	/	/	/
CCCN(CCC)CCNC(=O)c1cc2c(=O)n(C)c3ccccc3c2n1C	1	3	5	90*	2	-8	-8	/
COc1ccc(CCNC(=O)c2cnn3ccccc23)c(OC)c1OC	1	0	4	-3	-1	/	/	/
CCCS(=O)(=O)NC(=O)C1(C)CCCN(C(=O)c2ccc3ccccc3c2)C1 (configuration not stated)	1	8	2	/	-1	/	/	/
COc1ccc(S(=O)(=O)NCCN2CCNC2=O)cc1OC	-2	5	-5	-7	1	1	-3	/
O=C(CNC(=O)c1ccc(Cl)cc1)N/N=C/C=C/c1ccccc1	3	8	-2	84*	5	8	-11	/
O=C(c1ccco1)N1CCN(C2CN(C3CCCCC3)S(=O)(=O)C2)CC1 (configuration not stated)	-2	2	8	/	-2	/	/	/
O=C(Nc1cc(S(=O)(=O)Nc2ccc(Cl)cc2)ccc1O)c1ccc(S(=O)(=O)N2CCCCCC2)cc1	6	-1	5	81*	3	77*	-15	9.9*
CCC(C)CN1C(=O)CSCC1(C)C(=O)NC(C)C (configuration not stated)	/	/	-2	/	0	/	/	/
C[C@H](O)[C@@H]1C(=O)N2CCc3c([nH]c4ccccc34)[C@@H]2C[C@@H]1N(C)S(=O)(=O)c1ccccc1	2	-1	-3	/	1	/	/	/
COc1ccc(/C=C/C(=O)c2ccc3ccccc3c2O)cc1CN1CCOCC1	2	-9	-4	-4	1	/	/	/
C/C(N)=C(/C#N)C(=O)CN1C(=O)NC(Cc2c[nH]c3ccccc23)C1=O (configuration not stated)	12	17	11	65*	7	60*	-11	2
CCOc1ccc(C=NNc2ccc(S(=O)(=O)Nc3ccccc3C(=O)O)cc2[N+](=O)[O-])cc1OC	98*	-6	25	72*	37	86*	-8	17*
CCN1C[C@@H]2[C@@H]3C(=O)N(C)C(=O)[C@@H]3[C@](Cc3ccccc3)(C1=O)N2C(=O)c1ccc(C(C)(C)C)cc1	-1	3	-1	-2	-1	/	/	/

Screening results from PubChem.
